Laboratory results from ChEMBL document CHEMBL1139747, “Pyridine-2-propanoic acids: Discovery of dual PPARalpha/gamma agonists as antidiabetic agents” (Bioorg Med Chem Lett, 2006).

Key:
[1] = target: T1, Peroxisome proliferator-activated receptor gamma (Homo sapiens, UniProt P37231); assay: Agonist activity at human PPAR gamma in HepG2 cells by PPAR-GAL4 transactivation assay; format: functional, cell-based
T1 sequence (P37231 whole entry): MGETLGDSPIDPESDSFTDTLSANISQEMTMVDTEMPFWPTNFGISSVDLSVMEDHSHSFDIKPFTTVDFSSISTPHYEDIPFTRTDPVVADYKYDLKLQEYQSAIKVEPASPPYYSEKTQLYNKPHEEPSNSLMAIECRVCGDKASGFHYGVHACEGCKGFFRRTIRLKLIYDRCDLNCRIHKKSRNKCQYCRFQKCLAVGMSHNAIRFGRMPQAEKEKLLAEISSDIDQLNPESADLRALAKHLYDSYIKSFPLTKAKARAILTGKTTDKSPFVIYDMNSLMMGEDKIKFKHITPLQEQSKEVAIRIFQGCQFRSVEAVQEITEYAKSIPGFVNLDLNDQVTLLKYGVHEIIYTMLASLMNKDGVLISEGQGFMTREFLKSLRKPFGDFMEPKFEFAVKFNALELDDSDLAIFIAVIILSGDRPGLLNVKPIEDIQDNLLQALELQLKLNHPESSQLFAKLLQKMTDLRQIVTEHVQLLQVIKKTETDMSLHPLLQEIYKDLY

[2] = target: T2, Peroxisome proliferator-activated receptor alpha (Homo sapiens) (UniProt Q07869); assay: Agonist activity at human PPAR alpha in HepG2 cells by PPAR-GAL4 transactivation assay relative to GW-2331; format: functional, cell-based
T2 sequence (whole entry): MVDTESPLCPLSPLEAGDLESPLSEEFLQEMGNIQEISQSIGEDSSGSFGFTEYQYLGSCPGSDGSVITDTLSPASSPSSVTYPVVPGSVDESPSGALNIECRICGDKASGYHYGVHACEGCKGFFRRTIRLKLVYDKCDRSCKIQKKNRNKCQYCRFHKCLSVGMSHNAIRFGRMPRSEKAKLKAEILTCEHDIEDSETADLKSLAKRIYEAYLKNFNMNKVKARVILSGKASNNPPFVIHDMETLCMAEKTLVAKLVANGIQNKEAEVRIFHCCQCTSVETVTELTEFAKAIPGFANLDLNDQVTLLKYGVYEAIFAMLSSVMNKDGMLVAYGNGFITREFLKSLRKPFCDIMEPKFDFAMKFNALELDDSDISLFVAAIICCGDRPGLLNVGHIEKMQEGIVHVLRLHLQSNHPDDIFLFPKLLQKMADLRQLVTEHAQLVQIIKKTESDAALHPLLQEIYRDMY
How it was run: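 Human PPARα–GAL4 chimera in HepG2 cells, transactivation read-out. Compounds titrated. EC50 taken as the concentration giving half of the compound's own maximal response. Percent maximal activation expressed relative to GW2331 as the standard full agonist. Where no plateau was reached, only maximal activity was reported.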

[3] = target: T3, Peroxisome proliferator-activated receptor alpha (Homo sapiens, UniProt Q07869); assay: Agonist activity at human PPAR alpha in HepG2 cells by PPAR-GAL4 transactivation assay; format: functional, cell-based
T3 sequence (Q07869 whole entry): T2 sequence (whole entry)

[4] = target: T1, Peroxisome proliferator-activated receptor gamma; assay: Displacement of radiolabeled darglitazone from human PPAR gamma by SPA assay
[5] = target: T3, Peroxisome proliferator-activated receptor alpha; assay: Displacement of radiolabeled GW-2331 from human PPAR alpha by SPA assay
Mus musculus [6] = assay: Reduction of plasma glucose in db/db mouse at 3 mg/kg, po after 8 day; format: functional; set-up: scale not given: the % may be the effect or the level left
Mus musculus [7] = assay: Increase in body weight in db/db mouse at 3 mg/kg, po after 8 day; format: functional
Mus musculus [8] = assay: Reduction of plasma triglycerides in db/db mouse at 3 mg/kg, po after 8 day; format: functional; set-up: scale not given: the % may be the effect or the level left
[9] = target: T2, Peroxisome proliferator-activated receptor alpha (Homo sapiens); conditions: 100 uM
Mus musculus [10] = assay: Reduction of hematocrit in db/db mouse at 30 mg/kg, po after 8 day; format: functional; set-up: scale not given: the % may be the effect or the level left
Mus musculus [11] = assay: Increase in body weight in db/db mouse at 30 mg/kg, po after 8 day; format: functional
Mus musculus [12] = assay: Reduction of hematocrit in db/db mouse at 3 mg/kg, po after 8 day; format: functional; set-up: scale not given: the % may be the effect or the level left
Mus musculus [13] = assay: Reduction of plasma glucose in db/db mouse at 30 mg/kg, po after 8 day; format: functional; set-up: scale not given: the % may be the effect or the level left
Mus musculus [14] = assay: Reduction of plasma triglycerides in db/db mouse at 30 mg/kg, po after 8 day; format: functional; set-up: scale not given: the % may be the effect or the level left
[15] = Half life in orally dosed Sprague-Dawley rat; format: ADME, organism-based; conditions: in vivo, po
How it was run: (§1)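 Male Sprague–Dawley rats were given the compound both orally and intravenously. Clearance comes from the iv leg. Half-life and AUC come from the oral leg, with AUC reported dose-normalized. Oral bioavailability compares the oral and iv exposures.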

[16] = Clearance in iv dosed Sprague-Dawley rat; format: ADME, organism-based; conditions: in vivo; how it was run: as §1
[17] = Oral bioavailability in Sprague-Dawley rat; format: ADME, organism-based; conditions: in vivo; how it was run: as §1
[18] = AUC in orally dosed Sprague-Dawley rat; format: ADME, organism-based; conditions: plasma, po; how it was run: as §1

`Cc1oc(-c2ccccc2)nc1CCOc1ccc(CC2(C(=O)O)CCCCO2)nc1` (stereo unspecified) showed an EC50 [1] of over 10000 nM, an Activity [2] of 5% and an EC50 [3] of over 10000 nM.

Compound `COC(Cc1ccc(OCCc2nc(-c3ccccc3)oc2C)cn1)C(=O)O` (stereo unspecified) has an EC50 [1] of 280 nM, an Activity [2] of 95% and a Ki [4] of 348 nM. The EC50 [3] was 3140 nM and the Ki [5] was 3700 nM.

For `COc1ccc(-c2nc(CCOc3ccc(CC4(C(=O)O)CCCO4)nc3)c(C)o2)cc1` (stereo unspecified), the EC50 [1] was 105 nM, the Activity [2] was 95% and the EC50 [3] was 437 nM. For the same compound, the Ki [5] was 840 nM.

`CN(CCOc1ccc(CC2SC(=O)NC2=O)cc1)c1ccccn1` (stereo unspecified) [ROSIGLITAZONE] gave an Activity (Mus musculus [6]) of 51%, an Activity (Mus musculus [7]) of 9.5% and an Activity (Mus musculus [8]) of 83%. For the same compound, the inhibition [9] was 45%, the Activity (Mus musculus [10]) was 5.2% and the Activity (Mus musculus [11]) was 17.4%. For the same compound, the Activity (Mus musculus [12]) was 1.2%, the Activity (Mus musculus [13]) was 74% and the Activity (Mus musculus [14]) was 106%.

With `COc1cccc(-c2nc(CCOc3ccc(CC4(C(=O)O)CCCO4)nc3)c(C)o2)c1` (stereo unspecified) the EC50 [1] was 5 nM, the Activity [2] was 98% and the EC50 [3] was 1570 nM.

In the case of `Cc1oc(-c2ccccc2)nc1CCOc1ccc(C[C@@]2(C(=O)O)CCCO2)nc1`, the Activity [2] is reported as 6%.

Compound `COC(C)(Cc1ccc(OCCc2nc(-c3ccccc3)oc2C)cn1)C(=O)O` (stereo unspecified) has an EC50 [1] of 335 nM, an Activity [2] of 114% and a Ki [4] of 1600 nM. For the same compound, the EC50 [3] was 882 nM and the Ki [5] was 4800 nM.

In the case of `Cc1oc(-c2ccccc2)nc1CCOc1ccc(C[C@]2(C(=O)O)CCCO2)nc1`, the half-life [15] is reported as 1.6 h, the Activity (Mus musculus [6]) is reported as 74% and the Activity (Mus musculus [7]) is reported as 15.5%. It also gave an Activity (Mus musculus [8]) of 105%, a clearance [16] of 16.7 mL/min/kg and an Activity [2] of 97%. It also gave an Activity (Mus musculus [10]) of 4.4%, an Activity (Mus musculus [11]) of 20.5% and a bioavailability [17] of 58%. It also gave an AUC [18] of 1200 ng·h/mL, an Activity (Mus musculus [12]) of 4.3% and an Activity (Mus musculus [13]) of 94%. The Activity (Mus musculus [14]) was 119%.

In the case of `Cc1oc(-c2ccc(Cl)cc2)nc1CCOc1ccc(CC2(C(=O)O)CCCO2)nc1` (stereo unspecified), the EC50 [1] is reported as 130 nM, the Activity [2] is reported as 122% and the EC50 [3] is reported as 48 nM.

In the case of `Cc1oc(-c2ccccc2)nc1CCOc1ccc(CC2(C(=O)O)CCCO2)nc1` (stereo unspecified), the Activity [2] is reported as 90%.

`CCOC(Cc1ccc(OCCCc2nc(-c3ccccc3)oc2C)cn1)C(=O)O` (stereo unspecified) gave an Activity [2] of 76%, an EC50 [3] of 886 nM and a Ki [5] of 840 nM.

In the case of `CCOC(Cc1ccc(OCCc2nc(-c3ccccc3)oc2C)cn1)C(=O)O` (stereo unspecified), the EC50 [1] is reported as 129 nM, the Activity [2] is reported as 100% and the Ki [4] is reported as 73 nM. The EC50 [3] was 1230 nM and the Ki [5] was 2000 nM.

Compound `Cc1oc(-c2ccccc2)nc1CCOc1ncc(CC2(C(=O)O)CCCO2)cn1` (stereo unspecified) has an EC50 [1] of 2500 nM, an Activity [2] of 58% and an EC50 [3] of over 10000 nM.

`Cc1cccc(-c2nc(CCOc3ccc(CC4(C(=O)O)CCCO4)nc3)c(C)o2)c1` (stereo unspecified) gave an EC50 [1] of 12 nM, an Activity [2] of 93% and an EC50 [3] of 867 nM.

`Cc1oc(-c2ccccc2)nc1CCOc1cnc(CC2(C(=O)O)CCCO2)cn1` (stereo unspecified) gave an EC50 [1] of 156 nM, an Activity [2] of 77% and a Ki [4] of 160 nM. The EC50 [3] was 1890 nM and the Ki [5] was 3490 nM.
